According to PMC9083272 (RSC Advances, 2018):
Where two headings read alike, the source gives them in different places.

Experiments:
[1] = Potentiometric titration, protonation constants; assay type: physicochemical; conditions: I = 0.15 mol dm^−3 NaCl
[2] = Potentiometric determination of complex formation constants; assay type: physicochemical; conditions: I = 0.15 mol dm^−3 NaCl
In short: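 Test ligand in 3 × 10−3 mol dm−3 HCl with 0.15 mol dm−3 NaCl, in fresh DI water, titrated with carbonate-free 0.1 mol dm−3 NaOH. Runs: acid alone, ligand alone, and ligand plus Fe(III) at 3 × 10−3, 1.5 × 10−3 or 1 × 10−3 mol dm−3 (metal:ligand 1:1, 1:2, 1:3). Water bath ±0.1 °C, pH glass electrode, pH 2–11, triplicate. Log β refined jointly from the three ratios.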

[3] = Thermodynamic properties of iron; assay type: physicochemical; conditions: I = 0.15 mol dm^−3 NaCl
In short: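 Log β came from potentiometric titrations at 25, 37 and 40 °C in 0.15 mol dm−3 NaCl. ΔG was computed as −2.303RT log10 β. ΔH and ΔS per species were taken as the slope and intercept, respectively, of a Van't Hoff plot across the three temperatures. Units: ΔG and ΔH in kJ mol−1, ΔS in kJ mol−1 K−1.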

[4] = cited from earlier work
[5] = 298.15 K and 0.05 M, ref Gergely et al. 21
[6] = 298.15 K and 0.15 mol dm^−3 NaNO3, ref Angkawijaya et al. 22

NCC(=O)O [Gly, glycine]
pKa1 ([1]; 25 °C): 2.51(7)
pKa2 ([1]; 25 °C): 9.68(3)
pKa1 ([1]; 37 °C): <2
pKa2 ([1]; 37 °C): 9.37(1)
pKa1 ([1]; 40 °C): <2
pKa2 ([1]; 40 °C): 9.27(2)
log β ([2]; complex [MA2H−2], 25 °C): 6.54(5)
log β ([2]; complex [MA2H−2], 37 °C): 7.55(4)
log β ([2]; complex [MA2H−2], 40 °C): 8.17(8)
log β ([2]; complex [MA2H−3], 25 °C): −4.65(11)
log β ([2]; complex [MA2H−3], 37 °C): −2.95(5)
log β ([2]; complex [MA2H−3], 40 °C): −1.57(9)
log β ([2]; complex [MA2H−4], 40 °C): −11.78(10)
log β ([2]; complex [MA2], 25 °C): 19.10(11)
log β ([2]; complex [MA2], 37 °C): 19.54(10)
log β ([2]; complex [MA2], 40 °C): 19.72(13)
log β ([2]; complex [MA3], 25 °C): 27.59(9)
log β ([2]; complex [MA3], 37 °C): 28.35(3)
log β ([2]; complex [MA3], 40 °C): 28.49(14)
log β ([2]; complex [MAH−1], 25 °C): 6.21(2)
log β ([2]; complex [MAH−1], 37 °C): 6.63(2)
log β ([2]; complex [MAH−1], 40 °C): 6.75(5)
log β ([2]; complex [MAH−2], 25 °C): 2.32(2)
log β ([2]; complex [MAH−2], 37 °C): 3.34(3)
log β ([2]; complex [MAH−2], 40 °C): 3.78(8)
log β ([2]; complex [MA], 25 °C): 9.17(6)
log β ([2]; complex [MA], 37 °C): 9.59(3)
log β ([2]; complex [MA], 40 °C): 9.89(11)
−ΔG ([3]; complex [MA2H−2], 25 °C): 8.927 kcal/mol
−ΔG ([3]; complex [MA2H−2], 37 °C): 10.71 kcal/mol
−ΔG ([3]; complex [MA2H−2], 40 °C): 11.71 kcal/mol
ΔH ([3]; complex [MA2H−2]): 43.332 kcal/mol
ΔS ([3]; complex [MA2H−2]): −0.73 kJ mol^−1 K^−1
−ΔG ([3]; complex [MA2H−3], 25 °C): -6.341 kcal/mol
−ΔG ([3]; complex [MA2H−3], 37 °C): -4.185 kcal/mol
−ΔG ([3]; complex [MA2H−3], 40 °C): -2.25 kcal/mol
ΔH ([3]; complex [MA2H−3]): 79.802 kcal/mol
ΔS ([3]; complex [MA2H−3]): −1.20 kJ mol^−1 K^−1
−ΔG ([3]; complex [MA2], 25 °C): 26.104 kcal/mol
−ΔG ([3]; complex [MA2], 37 °C): 27.727 kcal/mol
−ΔG ([3]; complex [MA2], 40 °C): 28.265 kcal/mol
ΔH ([3]; complex [MA2]): 16.12 kcal/mol
ΔS ([3]; complex [MA2]): −0.59 kJ mol^−1 K^−1
−ΔG ([3]; complex [MA3], 25 °C): 37.639 kcal/mol
−ΔG ([3]; complex [MA3], 37 °C): 40.244 kcal/mol
−ΔG ([3]; complex [MA3], 40 °C): 40.827 kcal/mol
ΔH ([3]; complex [MA3]): 26.109 kcal/mol
ΔS ([3]; complex [MA3]): −0.89 kJ mol^−1 K^−1
−ΔG ([3]; complex [MAH−1], 25 °C): 8.475 kcal/mol
−ΔG ([3]; complex [MAH−1], 37 °C): 9.405 kcal/mol
−ΔG ([3]; complex [MAH−1], 40 °C): 9.68 kcal/mol
ΔH ([3]; complex [MAH−1]): 15.23 kcal/mol
ΔS ([3]; complex [MAH−1]): −0.33 kJ mol^−1 K^−1
−ΔG ([3]; complex [MAH−2], 25 °C): 3.172 kcal/mol
−ΔG ([3]; complex [MAH−2], 37 °C): 4.739 kcal/mol
−ΔG ([3]; complex [MAH−2], 40 °C): 5.416 kcal/mol
ΔH ([3]; complex [MAH−2]): 39.888 kcal/mol
ΔS ([3]; complex [MAH−2]): −0.60 kJ mol^−1 K^−1
−ΔG ([3]; complex [MA], 25 °C): 12.51 kcal/mol
−ΔG ([3]; complex [MA], 37 °C): 13.61 kcal/mol
−ΔG ([3]; complex [MA], 40 °C): 14.18 kcal/mol
ΔH ([3]; complex [MA]): 19.01 kcal/mol
ΔS ([3]; complex [MA]): −0.44 kJ mol^−1 K^−1
pKa1 [4, 5]: 2.33
pKa2 [4, 5]: 9.61
pKa1 [4, 6]: 2.32
pKa2 [4, 6]: 9.62

O=C(O)[C@@H]1CCCN1 [Pro, reference compound]
pKa1 ([4]; ref Zhu et al. 23): 1.99
